D1 allo mod – D1 CRE-luciferase signal change, two-sided – cell-based, HEK293 D1, dopamine EC30, D1 allosteric modulator project, primary screen; D(1A) dopamine receptor (Homo sapiens), P21728; dopamine EC30 potentiation; actives deviate in either direction; B-score at 10 µM; 58,000 tested, 5.9% active; AID 641, 2007;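 active = luminescence count or its row- and column-corrected plate score outside the 99.7% band of the plate's sample wells, on either side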
HePTP inhibitor – inhibitors of human HePTP phosphatase, primary screen, biochemical, absorbance, leukemia target | 110,000 tested, 0.64% active | recombinant HePTP phosphatase activity, OD absorbance | Tyrosine-protein phosphatase non-receptor type 7 (Homo sapiens), P35236 | AID 521, 2006 | inhibition, % at 20 µM; in the data active = inhibition above about 50%;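 also: plate controls were vehicle for no effect and reference inhibitor for full effect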
M1 agonist – M1 muscarinic receptor agonists, primary screen, CHO-M1 cells, Fluo-4 calcium, agonist mode; Muscarinic acetylcholine receptor M1; Fluo-4 calcium fluorescence; stronger effect = higher value; B-score at 10 µM; 64,000 tested, 3% active; AID 626, 2007;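 active = fluorescence rise, raw or as B-score row- and column-corrected plate score, outside the 99.7% band of its plate's samples, either direction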
RORA act – activators of orphan receptor RORA, primary screen, cell-based, luminescence; activation, % at 10 µM; CHO-K1 Gal4-RORA LBD luciferase reporter; percent increase over mock-subtracted basal signal; Nuclear receptor ROR-alpha (Homo sapiens), P35398; 65,000 tested, 1.5% active;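 active = activation above the mean of all tested compounds plus 3 SD, cut at about 49% in these data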;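 also: 0% = DMSO-treated RORA cells and 100% = added signal equal to DMSO minus mock-transfected cells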
SF-1 act – activators of human SF-1, primary screen, cell-based, CHO-K1, Gal4-SF-1 LBD, luciferase luminescence | AID 522, 2006 | 65,000 tested, 1.9% active | CHO-K1 Gal4-SF-1 LBD luciferase reporter; % increase over DMSO SF-1-specific signal | activation, % at 10 µM | Steroidogenic factor 1 (Homo sapiens), Q13285;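 active = activation above the mean activation of all tested compounds plus 3 SD, cut at about 50% in these data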
Target sequence (Q13285 whole entry, looked up, the tested form may be a part): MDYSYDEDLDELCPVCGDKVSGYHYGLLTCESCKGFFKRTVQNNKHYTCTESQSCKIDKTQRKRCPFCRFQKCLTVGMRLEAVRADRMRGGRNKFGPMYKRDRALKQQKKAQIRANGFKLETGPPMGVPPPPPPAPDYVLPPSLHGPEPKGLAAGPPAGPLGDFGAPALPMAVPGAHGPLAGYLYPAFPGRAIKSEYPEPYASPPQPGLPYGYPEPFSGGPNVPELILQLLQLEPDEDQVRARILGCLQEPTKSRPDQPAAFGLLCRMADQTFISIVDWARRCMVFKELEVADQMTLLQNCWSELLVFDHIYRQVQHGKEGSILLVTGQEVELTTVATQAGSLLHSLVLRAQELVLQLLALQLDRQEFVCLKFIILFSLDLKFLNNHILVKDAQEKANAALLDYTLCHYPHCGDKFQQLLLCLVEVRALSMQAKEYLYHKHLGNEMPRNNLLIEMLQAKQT
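Test system: CHO-K1 cells co-transfected with Gal4 DBD–human SF-1 LBD, 5xGal4 luciferase reporter. Quantity: 4,000 cells per well. Compound: 10 µM only. Incubation: compound added 1 h post-seeding, 20 h exposure at 37 °C, 5% CO2. Detection: SteadyLite luciferase luminescence. Replication: one test per compound.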
M1 antag – antagonists of rat M1 muscarinic receptor; B-score at 10 µM; CHO-M1 cells, Fluo-4 calcium, ACh EC80 antagonist mode; stronger effect = lower value; 64,000 tested, 3.4% active;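 active = calcium fluorescence response, raw or row-and-column corrected B-score, differing from the plate sample mean either way at a set confidence level, mostly lower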
D1 mod confirm – D1 receptor positive allosteric modulators, retest, confirmation, cell-based, HEK293 D1, CRE-luciferase, duplicate; luminescence at 10 µM; 2,200 tested, 88% active; dopamine EC30 potentiation; stronger effect = higher value; AID 642, 2007; shares compounds with D1 allo mod;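 active = luminescence in either of two replicates above the same-plate mean plus 3 SD of the low-dose dopamine control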
D1 no dopamine – D1 receptor agonism without dopamine, confirmation, mechanism study for D1 allosteric modulator project, cell-based, HEK293 D1, CRE-luciferase, secondary assay 1; 1,900 tested, 0.8% active; luminescence at 10 µM; shares compounds with D1 allo mod; luminescence, no dopamine; stronger effect = higher value; in the data active = luminescence above about 3900
Isoprot counter – isoproterenol response counter-screen activity for D1 modulators | 2,200 tested, 63% active | AID 647 | calls only at 10 µM | HEK293 D1 CRE-luciferase, isoproterenol EC30 counter-screen | shares compounds with D1 allo mod;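 active = luminescence in either replicate above plate mean of wells with a partly effective reference agonist dose plus 3 SD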;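 also: isoproterenol raises cAMP through native beta-adrenoceptor Gs so signal bypasses D1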
* hit, by the source's call; i = inactive; . = not tested or not shown; + = active, no number. A selection: hits, their analogues and other compounds. The true share with any hit is near 8.2%.

SMILES	D1 allo mod	HePTP inhibitor	M1 agonist	RORA act	SF-1 act	M1 antag	D1 mod confirm	D1 no dopamine	Isoprot counter
CC1(C)Cc2c(sc3c2c(=N)n(Cc2ccco2)c(=O)n3Cc2ccc(F)cc2)CO1	23*	5	0.78	-10	-13	0.59	17584*	1640	+
c1ccc(-n2ncc3c(N4CCN(C5CCCCC5)CC4)ncnc32)cc1	.	-6	.	.	.	.	.	.	.
CN1C(=S)SC(C)(C)C1/[N+]([O-])=C/c1cccnc1 (stereo not drawn)	7.5*	9	-0.47	-3	-1	0.007	5660	1560	i
COc1ccc(-c2nc(-c3ccc(OC)c(OC)c3)no2)cc1	.	-1	.	.	.	.	.	.	.
CCCCn1c(NC(=O)c2ccccc2)c(C#N)c2nc3ccccc3nc21	-1.3	15	.	7	3	.	.	.	.
CCOC(=O)c1cnc2c(C(=O)OC)cccc2c1NCc1ccco1	3.4	8	-0.92	-8	-3	-1.3	.	.	.
COc1ccc(C2CC(c3ccc(Cl)cc3Cl)Nc3nc(N)nn32)cc1 (stereo not drawn)	3.1*	19	-0.8	0	4	-0.12	6116*	1680	i
Cc1cc(N)n2ncc(-c3cccc(Br)c3)c2n1	6.4*	-14	-0.014	44	59*	0.92	10808*	1672	+
Fc1ccc(-c2cc(C(F)(F)F)nc(-n3cncn3)n2)cc1	3.4*	6	-1.2	-12	-11	0.016	8460*	1488	i
COc1ccc(-c2nnc(SCC(=O)Nc3ncc(C)s3)n2-c2ccccc2)cc1OC	3.6*	11	1.1	18	33	-0.0089	11512*	1492	+
COc1cccc(Cn2nnc(C(=O)NCc3ccccc3Cl)c2N)c1	6.8*	6	-0.48	-6	7	-2.1	16056*	1908	+
O=C(N/N=C/c1ccccn1)c1cccc([N+](=O)[O-])c1	.	1	.	.	.	.	.	.	.
CCCCCc1c(C)nc(N2CCOCC2)[nH]c1=O	0.56	-1	1.7	-4	-18	1.6	.	.	.
CSc1nc2ccc(NC(=O)CSc3nc4ccccc4s3)cc2s1	.	-5	.	.	.	.	.	.	.
CCOC(=O)c1ccc(NC(=O)CSc2nc(C)cc(=O)[nH]2)cc1	0.53	10	0.2	-14	5	0.24	.	.	.
COc1ccc(N2CCN(C(=O)C(CCSC)N=C3NS(=O)(=O)c4ccccc43)CC2)cc1 (stereo not drawn)	0.25	-7	-0.89	-17	-9	-0.18	.	.	.
Cc1nc2ccccc2c2oc(C(=O)NCCN3CCN(C)CC3)cc12	2.6*	2	-0.34	4	-10	-0.69	5656	1600	i
CCOC(=O)CSc1nc2cccnc2n1-c1ccc(F)cc1	22*	-12	0.2	5	-5	0.027	24340*	1808	+
O=C1NC(=O)C(=Cc2cccc(OS(=O)(=O)c3ccc([N+](=O)[O-])cc3)c2)C(=O)N1	.	0	.	.	.	.	.	.	.
FC(F)(F)c1cc(-c2ccco2)nc(-n2nc(C(F)(F)F)cc2C2CC2)n1	5.3*	-2	0.68	2	0	0.044	5828	1672	+
Fc1ccc(-c2cn3ccccc3n2)cc1	.	8	.	.	.	.	.	.	.
Cc1ccc(Cn2c(N3CCCCCC3)nc3c2c(=O)[nH]c(=O)n3C)cc1	3.1*	-1	-0.45	-3	-1	-0.14	9560*	1668	+
COc1cccc(-c2nnc(SCC(=O)N3CCOCC3)o2)c1	0.051	0	.	46	34	.	.	.	.
COc1cccc(Cn2nnc3c(=O)[nH]c(C4CCCN(C(=O)c5ccccc5Cl)C4)nc32)c1 (stereo not drawn)	3*	5	2	10	-19	1.7	9972*	.	+
Cc1nc2nc(C)n(-c3ccccc3)c2s1	15*	10	1.5	0	9	0.28	21228*	1820	+
SMILES	D1 allo mod	HePTP inhibitor	M1 agonist	RORA act	SF-1 act	M1 antag	D1 mod confirm	D1 no dopamine	Isoprot counter
O=C(NCCCc1ccccc1)C1CCN(c2nnc(-n3cccc3)s2)CC1	.	-6	-1.3	25	-23	-0.3	.	.	.
O=C(/C=C/c1ccc(-c2ccc(Cl)cc2Cl)o1)c1ccccc1	.	8	.	.	.	.	.	.	.
CCOC(=O)c1c(NC(=O)CSc2n[nH]c(N)n2)sc(CC)c1C	7.9*	6	-1.5	8	-6	-0.21	14984*	1740	+
CC(C)OC(=O)CSc1nnc(-c2cnccn2)n1-c1ccccc1	5.1*	1	-1.2	16	5	0.041	7372*	1596	i
COc1ccc(-c2c3c(=O)n(C)c(=O)n(C)c3cn2C2CCCCC2)cc1	7.7*	6	1.3	2	-10	-0.2	15660*	1992	+
COCCN(CCOC)Cc1cc(=O)oc2cc3c(cc12)CCC3	2.4*	2	.	-21	-12	.	9280*	.	+
O=C(CN1CCN(Cc2ccccc2)CC1)NCC1COc2ccccc2O1 (stereo not drawn)	0.52	2	-0.072	.	.	0.23	.	.	.
O=C(CN1CCN(Cc2ccccc2)CC1)Nc1ccc(Cl)cn1	-0.7	5	0.41	-7	-2	-0.76	.	.	.
OCCn1nc2c3ccccc3nc-2n(-c2ccccc2)c1=S	5.9*	4	-0.65	-8	0	-0.88	7812*	1556	i
COc1ccc(C2=Nn3c(nnc3-c3cccnc3)SC2)cc1	5.6*	3	0.092	-11	0	0.0062	10056*	1736	+
CC1(C)Cc2nc(-c3ccccc3)n3cnnc3c2CO1	9.5*	7	-0.56	-20	-7	0.26	13436*	1760	+
c1cc2c(c(NCc3ccncc3)c1)CCCC2	0.15	-1	-1.6	16	-17	0.27	.	.	.

Screens from PubChem BioAssay.
